Here are results for 15 molecules from PubChem BioAssay.

The nature of experiment [1]: hit retest on RPL19A-GFP reporter strain – cell-based, S. cerevisiae, flow cytometry, cherry picks, mother/daughter gates, confirmation (AID 2270;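 active = GFP response below 50% of the DMSO control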). The note with it: 3 h, at 10 µM, stronger effect = lower value, 100 = same GFP as DMSO wells. (In general: Flow cytometry measures light scatter and fluorescence of single cells or particles in a stream.)
Experiment [2] in a line: yeast TOR pathway reporter LAP4-GFP change – cell-based, cherry picks, flow cytometry, mother/daughter gates, confirmation (AID 2271;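 active = GFP response above 150% of the DMSO control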;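 also: ratio of sample to DMSO plate mean so 100% equals DMSO level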). The following applies: S. cerevisiae LAP4-GFP strain, 3 h, at 10 µM, stronger effect = higher value, 100 means same as DMSO control. The gist of the method:
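System – GFP-fusion yeast strain · Amount – 0.2 OD600 cells · Buffer or medium – SC growth medium · Dosing – single test-compound dose, 10 µM final · Schedule – 3 h treatment at 30 °C with rotation · Detection – GFP by flow cytometry · Read-out – per-gate (all, mother, daughter) GFP response vs DMSO · Benchmarks – positive rapamycin (400 ng/mL), negative DMSO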

Experiment [3] is described as follows: TOR pathway reporter MEP2-GFP, retest of hits – S. cerevisiae, flow cytometry GFP, cherry picks, confirmation (AID 2272;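 active = GFP response above 150% of the DMSO control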;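 also: ratio of well signal to plate DMSO mean so 100% equals DMSO level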). The note with it: S. cerevisiae MEP2-GFP strain, 3 h, at 10 µM, stronger effect = higher value.
The nature of experiment [4]: yeast AGP1-GFP fluorescence change, single-dose – cell-based, flow cytometry, S. cerevisiae, cherry picks, confirmation (AID 2273).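 Also: median GFP channel fluorescence over the whole cell population gate.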 The following applies: S. cerevisiae AGP1-GFP strain, 3 h, at 10 µM.
Experiment [5] in a line: TOR pathway CIT2 reporter hit retest – S. cerevisiae, GFP fusion, cherry picks, mother/daughter gates, confirmation (AID 2274). The following applies: S. cerevisiae CIT2-GFP strain, flow cytometry, 3 h, at 10 µM, stronger effect = higher value.
The mark [6] stands for this setting: measured here: daughter cell gate.
[7] abbreviates: measured here: mother cell gate.
The mark [8] stands for this setting: measured here: daughter cell gate response.
Setting [9] is: measured here: mother cell gate response.

Calls of active or inactive are those of the source.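 The calls were made as follows, unless noted: active = GFP response above 150% of the DMSO level; inconclusive = fewer than 70 events counted for a yeast strain; inactive = the rest.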

Take `COc1cccc(C(=O)N/N=C(\CC(C)C)c2ccccc2)c1`: the GFP response vs DMSO was 97.8% (inactive) in experiment [1], 97% in experiment [1] (setting [6]), 97.7% in experiment [1] (setting [7]) and 103% (inactive) in experiment [3]. Moreover, the GFP response relative to DMSO in experiment [2] is 100% (inactive); in experiment [2] (setting [8]), 101%; in experiment [2] (setting [9]) it was 102%. Besides, the GFP response, % of DMSO is 98.4% (inactive) in experiment [4], 101% (inactive) in experiment [5], 103% in experiment [5] (setting [6]) and 103% in experiment [5] (setting [7]).

Turning to `Cc1ccc(NC(=S)N/N=C/c2c(C)[nH]c3ccccc23)cc1`, the GFP response vs DMSO in experiment [1] was 97.4% (inactive); in experiment [1] (setting [6]) it was 97%; in experiment [1] (setting [7]), 97.9%; in experiment [3], 104% (inactive). In addition, the GFP response relative to DMSO was 101% (inactive) in experiment [2], 93.6% in experiment [2] (setting [8]) and 104% in experiment [2] (setting [9]). Moreover, the GFP response, % of DMSO is 90.1% (inactive) in experiment [4], 104% (inactive) in experiment [5], 108% in experiment [5] (setting [6]) and 100% in experiment [5] (setting [7]).

In the case of `NC(=O)c1ccccc1OCC(=O)c1ccc(Cl)cc1`, the GFP response vs DMSO in experiment [1] was 100% (inactive); in experiment [1] (setting [6]), 101%; in experiment [1] (setting [7]), 99%; in experiment [3], 99.3% (inactive). Moreover, the GFP response relative to DMSO was 96.5% (inactive) in experiment [2], 96% in experiment [2] (setting [8]) and 97.4% in experiment [2] (setting [9]). Further, the GFP response, % of DMSO in experiment [4] is 102% (inactive); in experiment [5] it was 100% (inactive); in experiment [5] (setting [6]), 97.6%; in experiment [5] (setting [7]), 100%.

Regarding `Cc1nn2c(N3CCN(C(=O)c4ccco4)CC3)cc(C(C)(C)C)nc2c1-c1ccccc1`, the GFP response vs DMSO in experiment [1] is 98.2% (inactive); in experiment [1] (setting [6]), 97.6%; in experiment [1] (setting [7]) it was 98.9%; in experiment [3], 100% (inactive). Moreover, the GFP response relative to DMSO in experiment [2] is 92.8% (inactive); in experiment [2] (setting [8]), 94.4%; in experiment [2] (setting [9]) it was 92.9%. The GFP response, % of DMSO in experiment [4] is 97.6% (inactive); in experiment [5], 95.5% (inactive); in experiment [5] (setting [6]) it was 97.2%; in experiment [5] (setting [7]) it was 95%.

For `Cc1nnc(OCc2nc3ccccc3n2C)c2ccccc12`, the GFP response vs DMSO in experiment [1] was 101% (inactive); in experiment [1] (setting [6]), 102%; in experiment [1] (setting [7]), 101%; in experiment [3], 99.5% (inactive). Also, the GFP response relative to DMSO was 98.8% (inactive) in experiment [2], 93.6% in experiment [2] (setting [8]) and 100% in experiment [2] (setting [9]). The GFP response, % of DMSO in experiment [4] was 94.3% (inactive); in experiment [5], 96.4% (inactive); in experiment [5] (setting [6]), 96.4%; in experiment [5] (setting [7]) it was 95.6%.

As to `CSC1=NC(=O)/C(=C/c2ccc(SC)cc2)S1`, the GFP response vs DMSO in experiment [1] was 95.1% (inactive); in experiment [1] (setting [6]), 78%; in experiment [1] (setting [7]), 92.5%; in experiment [3], 110% (inactive). Besides, the GFP response relative to DMSO in experiment [2] was 138% (inactive); in experiment [2] (setting [8]), 115%; in experiment [2] (setting [9]) it was 134%. In addition, the GFP response, % of DMSO in experiment [4] is 107% (inactive); in experiment [5] it was 75% (inactive); in experiment [5] (setting [6]), 78.1%; in experiment [5] (setting [7]), 70.3%.

Take `Cc1cc(C)c2c(c1)/C(=C/C(=O)c1ccc(Br)s1)C(=O)N2`: the GFP response vs DMSO in experiment [1] was 104% (inactive); in experiment [1] (setting [6]) it was 102%; in experiment [1] (setting [7]) it was 103%; in experiment [3] it was 105% (inactive). Moreover, the GFP response relative to DMSO in experiment [2] was 99.5% (inactive); in experiment [2] (setting [8]) it was 101%; in experiment [2] (setting [9]), 102%. For the same molecule, the GFP response, % of DMSO in experiment [4] was 97.8% (inactive); in experiment [5], 94.4% (inactive); in experiment [5] (setting [6]), 93.8%; in experiment [5] (setting [7]), 94.4%.

For the molecule `CCOCCCNC(=O)/C(C#N)=C/c1ccc([N+](=O)[O-])o1`, the GFP response vs DMSO in experiment [1] was 118% (inactive); in experiment [1] (setting [6]) it was 91.2%; in experiment [1] (setting [7]) it was 87.9%; in experiment [3], 285% (active). The figures for the GFP response relative to DMSO in experiment [2], in experiment [2] (setting [8]) and in experiment [2] (setting [9]) were 212% (active), 132% and 129%, respectively. In addition, the GFP response, % of DMSO in experiment [4] is 122% (inactive); in experiment [5], 182% (active); in experiment [5] (setting [6]), 114%; in experiment [5] (setting [7]), 110%.

With `Cc1cc(-c2csc3nc[nH]c(=S)c23)cc(C)c1C`, the GFP response vs DMSO was 96.3% (inactive) in experiment [1], 98.1% in experiment [1] (setting [6]), 95% in experiment [1] (setting [7]) and 127% (inactive) in experiment [3]. The GFP response relative to DMSO in experiment [2] was 112% (inactive); in experiment [2] (setting [8]) it was 114%; in experiment [2] (setting [9]), 109%. The GFP response, % of DMSO in experiment [4] was 118% (inactive); in experiment [5] it was 106% (inactive); in experiment [5] (setting [6]) it was 110%; in experiment [5] (setting [7]) it was 104%.

For the molecule `COc1ccc(NC(=O)CCN2CCN(S(=O)(=O)c3cc(Cl)ccc3OC)CC2)cc1`, the GFP response vs DMSO was 99% (inactive) in experiment [1], 97.8% in experiment [1] (setting [6]), 94.3% in experiment [1] (setting [7]) and 101% (inactive) in experiment [3]. The GFP response relative to DMSO was 99.8% (inactive) in experiment [2], 98.2% in experiment [2] (setting [8]) and 96.2% in experiment [2] (setting [9]). Further, the GFP response, % of DMSO was 105% (inactive) in experiment [4], 102% (inactive) in experiment [5], 100% in experiment [5] (setting [6]) and 102% in experiment [5] (setting [7]).

As for `CCOC(=O)CSC1=NC(=O)/C(=C/c2ccc(Br)cc2)S1`, the GFP response vs DMSO in experiment [1] was 96.3% (inactive); in experiment [1] (setting [6]), 86.3%; in experiment [1] (setting [7]) it was 92.8%; in experiment [3], 98.8% (inactive). Also, the GFP response relative to DMSO in experiment [2] was 161% (active); in experiment [2] (setting [8]), 136%; in experiment [2] (setting [9]), 170%. Further, the GFP response, % of DMSO is 103% (inactive) in experiment [4], 83.5% (inactive) in experiment [5], 77.8% in experiment [5] (setting [6]) and 79.8% in experiment [5] (setting [7]).

`Cc1ccc(-c2nnc(NC(=O)c3ccc([N+](=O)[O-])o3)o2)c(C)c1`: the GFP response vs DMSO in experiment [1] was 101% (inactive); in experiment [1] (setting [6]) it was 99.3%; in experiment [1] (setting [7]) it was 99.8%; in experiment [3], 108% (inactive). The values for the GFP response relative to DMSO in experiment [2], in experiment [2] (setting [8]) and in experiment [2] (setting [9]) were 161% (active), 133% and 160%, respectively. Further, the GFP response, % of DMSO was 92.3% (inactive) in experiment [4], 95.8% (inactive) in experiment [5], 99.3% in experiment [5] (setting [6]) and 91.5% in experiment [5] (setting [7]).

Regarding `O=C(CSc1nnc(-c2ccccn2)n1Cc1ccccc1)N1CCOCC1`, the GFP response vs DMSO in experiment [1] is 103% (inactive); in experiment [1] (setting [6]) it was 102%; in experiment [1] (setting [7]) it was 102%; in experiment [3], 108% (inactive). The values for the GFP response relative to DMSO in experiment [2], in experiment [2] (setting [8]) and in experiment [2] (setting [9]) were 105% (inactive), 107% and 105%, respectively. The GFP response, % of DMSO is 101% (inactive) in experiment [4], 104% (inactive) in experiment [5], 105% in experiment [5] (setting [6]) and 105% in experiment [5] (setting [7]).

As to `NS(=O)(=O)c1ccc(Sc2ccccn2)c([N+](=O)[O-])c1`, the GFP response vs DMSO in experiment [1] was 97.4% (inactive); in experiment [1] (setting [6]), 98.6%; in experiment [1] (setting [7]) it was 98.5%; in experiment [3] it was 100% (inactive). Further, the GFP response relative to DMSO in experiment [2] was 97.9% (inactive); in experiment [2] (setting [8]), 99.2%; in experiment [2] (setting [9]), 98.3%. Besides, the GFP response, % of DMSO in experiment [4] was 101% (inactive); in experiment [5], 98.3% (inactive); in experiment [5] (setting [6]), 101%; in experiment [5] (setting [7]), 98.5%.

In the case of `O=[N+]([O-])c1ccc(-c2cn3nc(-c4ccccc4)c(-c4ccccc4)nc3n2)cc1`, the GFP response vs DMSO in experiment [1] was 102% (inactive); in experiment [1] (setting [6]), 101%; in experiment [1] (setting [7]), 96.2%; in experiment [3], 227% (active). In addition, the GFP response relative to DMSO in experiment [2] was 115% (inactive); in experiment [2] (setting [8]), 115%; in experiment [2] (setting [9]), 114%. The GFP response, % of DMSO in experiment [4] is 106% (inactive); in experiment [5], 109% (inactive); in experiment [5] (setting [6]), 106%; in experiment [5] (setting [7]), 108%.
